17 compounds from ChEMBL document CHEMBL1123837, “1-Amino-substituted 4-methyl-5H-pyrido[3',4':4,5]pyrrolo[3,2-c]pyridines: a new class of antineoplastic agents” (J Med Chem, 1987) can be followed below.

The source made the active and inactive calls. No cut-off for these calls is given here.

One data set deals with Calf thymus DNA. Description: Binding affinity for DNA by ethidium bromide displacement assay. Format: nucleic-acid assay. Conditions: Bos taurus. In outline:
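Competitive ethidium bromide displacement with calf thymus DNA at 10 µg/mL in 20 mM Na phosphate buffer, 0.1 M NaCl, 1 mM EDTA, pH 7.4. The apparent DNA affinity constant is given in 10^6 M^-1 ± standard deviation, from 6 values across two independent experiments.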

The subject of the next data set is L1210. Description: (§1) In vitro cytotoxicity against L1210 cells was determined after 48 hours of incubation. Format: functional, Mus musculus. Conditions: read-out: ID50 (the source's name). Put shortly:
(§2)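 Exponentially growing L1210 cells were cultured in RPMI 1640 with 2 mM glutamine, penicillin/streptomycin and 10% fetal calf serum, under 5% CO2 at 37 °C. Drugs dissolved in distilled water were added to cells at 0.8 × 10^5 cells/mL for 48 h, then cells were counted. ID50 was estimated by regression of dose-response data, as the mean of two values from two independent experiments.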

Data set [1] has as its system Mus musculus. Kind of data set: In vivo antitumor activity was determined against P388 leukemia cells expressed as treated/control at yhe dose of 2.5-40 mg/kg; IA = Inactive. Format: functional, organism-based. Put shortly:
(§3)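 Following NCI protocols, 10^6 viable P388 leukemia cells were inoculated ip on day 0 into male or female CDF1 hybrid mice, 10 per test group. Compounds in distilled water were given ip (0.1 mL/10 g body weight) at various doses on days 1–5. T/C = median survival day of treated / median survival day of negative controls × 100.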

The test system of data set [2] is Mus musculus. Description: In vivo antitumor activity was determined against P388 leukemia cells expressed as treated/control at the dosage of 10 mg/kg. Format: functional. In outline:
as §3

Data set [3] has as its system Mus musculus. Description: In vivo antitumor activity was determined against P388 leukemia cells expressed as treated/control at the dosage of 20 mg/kg. It is filed as functional. Put shortly: as §3
Data set [4] concerns Mus musculus. Description: In vivo antitumor activity was determined against P388 leukemia cells expressed as treated/control at the dosage of 40 mg/kg. Format: functional. Put shortly: as §3
Data set [5] relates to Mus musculus. Description: In vivo antitumor activity was determined against P388 leukemia cells expressed as treated/control at the dose of (2.5-40)mg/kg(nontoxic at highest dose tested.); IA = Inactive. It is filed as functional, organism-based. In outline: as §3
For data set [6], the system named is Mus musculus. Kind of data set: In vivo antitumor activity was determined against P388 leukemia cells expressed as treated/control at the dose of (5-100)mg/kg (nontoxic at highest dose tested.); IA = Inactive. Format: functional, organism-based. In outline:
as §3

Data set [7] deals with Mus musculus. Kind of data set: In vivo antitumor activity was determined against P388 leukemia cells expressed as treated/control at the dosae of (2.5-40)mg/kg; IA = Inactive. It is filed as functional, organism-based. Put shortly:
as §3

A short description of data set [8]: as §1. Format: cell-based. Particulars: mouse, read-out: ID50. Put shortly:
as §2

The test system of data set [9] is Mus musculus. Description: In vivo antitumor activity was determined against P388 leukemia cells expressed as treated/control at the dose of 40 mg/kg; T = toxic at this dose. Format: organism-based. More on the design: dose 40 mg/kg. Put shortly:
as §3

The subject of data set [10] is Mus musculus. Kind of data set: In vivo antitumor activity was determined against P388 leukemia cells expressed as treated/control at the dose of (2.5-20)mg/kg; IA = Inactive. Format: functional, organism-based. In outline: as §3
In data set [11] the test system is Mus musculus. Kind of data set: In vivo antitumor activity was determined against P388 leukemia cells expressed as treated/control at the dose of (1.25-40)mg/kg; IA = Inactive. Format: functional, organism-based. In outline:
as §3

Data set [12] deals with Mus musculus. Kind of data set: In vivo antitumor activity was determined against P388 leukemia cells expressed as treated/control at the dose of (5-50)mg/kg; IA = Inactive. It is filed as functional, organism-based. Put shortly: as §3
Data set [13] has as its system Mus musculus. Kind of data set: In vivo antitumor activity was determined against P388 leukemia cells expressed as treated/control at the dose of (5-60)mg/kg; IA = Inactive. It is filed as functional, organism-based. Put shortly:
as §3

For data set [14], the system named is Mus musculus. Description: In vivo antitumor activity was determined against P388 leukemia cells expressed as treated/control at the dose of 10 mg/kg. It is filed as functional. Put shortly:
as §3

For data set [15], the system named is Mus musculus. Description: In vivo antitumor activity was determined against P388 leukemia cells expressed as treated/control at the dose of 20 mg/kg. It is filed as functional. Put shortly:
as §3

The test system of data set [16] is Mus musculus. Description: In vivo antitumor activity was determined against P388 leukemia cells expressed as treated/control at the dose of 40 mg/kg. Format: functional. In outline:
as §3

In data set [17] the test system is Mus musculus. Kind of data set: In vivo antitumor activity was determined against P388 leukemia cells expressed as treated/control at the dose of 80 mg/kg. It is filed as functional. Put shortly:
as §3

The test system of data set [18] is Mus musculus. Kind of data set: In vivo antitumor activity was determined against P388 leukemia cells expressed as treated/control at the dose of (1.25-20)mg/kg; IA = Inactive. Format: functional, organism-based. In outline:
as §3

Data set [19] concerns Mus musculus. Description: In vivo antitumor activity was determined against P388 leukemia cells expressed as treated/control at the dose of (0.30-60)mg/kg; IA = Inactive. Format: functional, organism-based. Put shortly: as §3
In data set [20] the test system is Mus musculus. Description: In vivo antitumor activity was determined against P388 leukemia cells expressed as treated/control at the dose of (2.5-20)mg/kg(nontoxic at highest dose tested.); IA = Inactive. Format: functional, organism-based. Put shortly: as §3
The subject of data set [21] is Mus musculus. Kind of data set: In vivo antitumor activity was determined against P388 leukemia cells expressed as treated/control at the dose of (1.25-80)mg/kg; IA = Inactive. Format: functional, organism-based. In outline: as §3
Data set [22] has as its system Mus musculus. Kind of data set: In vivo antitumor activity was determined against P388 leukemia cells expressed as treated/control at the dose of (80)mg/kg;T = toxic at this dose. Format: functional, organism-based. In outline:
as §3

As to `Cc1cnc(NCCCN2CCCCC2)c2c3cnccc3n(C)c12`, in the data set on Calf thymus DNA, the K aff amounted to 0.06. The IC50 with L1210 (Mus musculus, L1210, 48 h) was found to be 3.6 µM. Besides, the T/C entry in the data set with Mus musculus [1] was “inactive”.

The compound `Cc1cnc(NCCCN2CCCC2)c2c3cnccc3n(C)c12` had a K aff with Calf thymus DNA of 0.06. Besides, the IC50 in the data set on L1210 (Mus musculus, L1210, 48 h) turned out to be 1.6 µM. Also, the T/C result with Mus musculus [1] was “inactive”.

`CCN(CC)CCCNc1ncc(C)c2[nH]c3ccncc3c12`: in the data set on L1210, the IC50 was determined as 0.34 µM. For the same compound, the T/C is 135 in the data set on Mus musculus [2], 148 in the data set with Mus musculus [3] and 155 in the data set on Mus musculus [4].

In the data set on Calf thymus DNA, `Cc1cnc(NCCCN2CCOCC2)c2c3cnccc3n(C)c12` displayed a K aff of 30000 M⁻¹. In addition, the IC50 in the data set on L1210 (Mus musculus, L1210, 48 h) amounted to 5.3 µM. Also, in the data set with Mus musculus [5], the T/C result was “inactive”.

In turn, `CCN(CC)CCCCNc1ncc(C)c2c1c1cnccc1n2C` returned a K aff in the data set with Calf thymus DNA of 40000 M⁻¹. In addition, in the data set with Mus musculus [6], the T/C entry was “inactive”.

In the data set with Calf thymus DNA, `CCN(CC)CCCNc1ncc(C)c2c1c1cnccc1n2Cc1ccccc1` yielded a K aff of 2000 M⁻¹. For the same compound, in the data set with L1210 (Mus musculus, L1210, 48 h), the IC50 turned out to be 6.4 µM. Moreover, the T/C entry with Mus musculus [7] was “inactive”.

`CCN(CC)CCCNc1[nH]ccc2nc3ccncc3c1-2`: the K aff in the data set on Calf thymus DNA turned out to be 15000 M⁻¹. The CC50 at 48 h in data set [8] turned out to be 46 µM. Also, the T/C entry in the data set on Mus musculus [9] was “Toxic”. Also, the T/C result in the data set with Mus musculus [10] is “inactive”.

`Cc1c[nH]c(NCCCN2CCOCC2)c2c3cnccc3nc1-2` registered a K aff with Calf thymus DNA of 20000 M⁻¹. For the same compound, the IC50 in the data set on L1210 (Mus musculus, L1210, 48 h) is 19.2 µM. Besides, in the data set with Mus musculus [11], the T/C entry was “inactive”.

Take `CCN(CC)CCCNc1nccc2c1c1cnccc1n2C`: the K aff in the data set on Calf thymus DNA came to 17000 M⁻¹. Further, the IC50 in the data set on L1210 (Mus musculus, L1210, 48 h) is 1.6 µM. For the same compound, the T/C entry in the data set on Mus musculus [12] is “inactive”.

In the case of `CN(C)CCCNc1nccc2c1c1cnccc1n2C`, in the data set on Calf thymus DNA, the K aff was found to be 20000 M⁻¹. Further, the IC50 with L1210 (Mus musculus, L1210, 48 h) amounted to 1.2 µM. In the data set with Mus musculus [13], the T/C result is “inactive”.

The compound `CCNCCCNc1ncc(C)c2c1c1cnccc1n2C` gave a K aff with Calf thymus DNA of 50000 M⁻¹. In addition, the IC50 in the data set on L1210 (Mus musculus, L1210, 48 h) amounted to 3.8 µM. The T/C in the data set on Mus musculus [14] was found to be 127; in the data set with Mus musculus [15] it was 145; with Mus musculus [16], 138; in the data set on Mus musculus [17], 149.

Consider `CCCN(CCC)CCCNc1[nH]cc(C)c2nc3ccncc3c1-2`, for which the K aff with Calf thymus DNA amounted to 8000 M⁻¹. The IC50 with L1210 (Mus musculus, L1210, 48 h) was found to be 3.3 µM. Also, the T/C entry in the data set on Mus musculus [18] was “inactive”.

In turn, `CCN(CC)CCCN(C)c1[nH]cc(C)c2nc3ccncc3c1-2` displayed a K aff with Calf thymus DNA of 6000 M⁻¹. The IC50 in the data set with L1210 (Mus musculus, L1210, 48 h) turned out to be 224 µM. The T/C entry in the data set with Mus musculus [19] is “inactive”.

Consider `CCN(CC)CCNc1[nH]cc(C)c2nc3ccncc3c1-2`, for which the K aff in the data set with Calf thymus DNA came out at 12000 M⁻¹. In addition, in the data set with L1210 (Mus musculus, L1210, 48 h), the IC50 stood at 19.5 µM. In addition, the T/C entry in the data set with Mus musculus [9] was “Toxic”. Moreover, in the data set with Mus musculus [10], the T/C entry was “inactive”.

For `CCCN(CCC)CCCNc1ncc(C)c2c1c1cnccc1n2C`, the K aff with Calf thymus DNA amounted to 16000 M⁻¹. Moreover, the IC50 in the data set with L1210 (Mus musculus, L1210, 48 h) is 8.6 µM. Further, the T/C result with Mus musculus [20] is “inactive”.

Take `Cc1c[nH]c(NCCCN2CCN(C)CC2)c2c3cnccc3nc1-2`: in the data set on Calf thymus DNA, the K aff was 27000 M⁻¹. The IC50 with L1210 (Mus musculus, L1210, 48 h) came to 59 µM. Moreover, the T/C entry with Mus musculus [21] is “inactive”.

For `CCN(CC)CCCN(C)c1ncc(C)c2c1c1cnccc1n2C`, the K aff with Calf thymus DNA came out at 3000 M⁻¹. Also, the IC50 in the data set on L1210 (Mus musculus, L1210, 48 h) amounted to 52 µM. Moreover, the T/C result in the data set with Mus musculus [22] was “Toxic”. For the same compound, the T/C entry in the data set with Mus musculus [11] is “inactive”.
